Experiments:
HUVEC [1] = assay: HUVEC morphology and cell number, inverted microscope; type: cell-based, human; details: peptide 100 μM, 4 h, then Ang II 5 μM, 24 h; 200×
Method in brief: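 HUVECs were suspended in fresh medium at a final 4 × 10^5 cells/well in 6-well plates and given 100 μM test peptide for 4 h. Medium was discarded, then 5 μM Ang II was added for 24 h. Cells were observed and photographed under an inverted microscope.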

CAT = CAT activity in HUVEC; type: cell-based, human; details: peptide 100 μM, 4 h, then Ang II 5 μM, 24 h; assay kit; n = 3
SOD = SOD activity in HUVEC; type: cell-based, human; details: peptide 100 μM, 4 h, then Ang II 5 μM, 24 h; assay kit; n = 3
GSH-Px = GSH-Px activity in HUVEC; type: cell-based, human; details: peptide 100 μM, 4 h, then Ang II 5 μM, 24 h; assay kit; n = 3
HUVEC [2] = assay: MDA content in HUVEC; type: cell-based, human; details: 24 h, n = 3
HUVEC [3] = assay: NO level in HUVEC; type: cell-based, human; details: peptide 100 μM, 4 h, then Ang II 5 μM, 24 h; for NO level: assay kit, n = 3
Nrf2 = assay: Western blot, Nrf2 expression in HUVEC; type: cell-based, human; details: peptide 100 μM, 4 h, then Ang II 5 μM, 24 h; for expression of Nrf2 protein: gray scale analysis of bands
Method in brief: (§1)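 HUVECs at 5 × 10^6 cells/well, pretreated with 100 μM test peptide 4 h, then Ang II 5 μM 24 h. Lysed in ice-cold buffer 30 min, spun 12,000 × g 10 min, protein by BCA. Denatured 95 °C 10 min, 20–40 μg on 10% SDS-PAGE, PVDF transfer. Blocked in 5% BSA 1 h RT, primary antibody 4 °C overnight, secondary 1 h RT. Triplicate, mean ± SD.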

eNOS = assay: Western blot, eNOS expression in HUVEC; type: cell-based, human; details: peptide 100 μM, 4 h, then Ang II 5 μM, 24 h
Method in brief: as §1

p-eNOS = assay: Western blot, p-eNOS in HUVEC; type: cell-based, human; details: peptide 100 μM, 4 h, then Ang II 5 μM, 24 h
Method in brief: as §1

ET-1 = assay: Western blot, ET-1 expression in HUVEC; type: cell-based, human; details: peptide 100 μM, 4 h, then Ang II 5 μM, 24 h
Method in brief: as §1

eNOS and ET-1 = details: cited from earlier work
HO-1 = assay: Western blot, HO-1 expression in HUVEC; type: cell-based, human; details: peptide 100 μM, 4 h, then Ang II 5 μM, 24 h; gray scale analysis of bands
Method in brief: as §1

NQO1 = assay: Western blot, NQO1 expression in HUVEC; type: cell-based, human; details: peptide 100 μM, 4 h, then Ang II 5 μM, 24 h; gray scale analysis of bands
Method in brief: as §1

HepG2 = details: cited from earlier work
HUVECs = details: Ang II-stimulated HUVECs; cited from earlier work

Substance | HUVEC morphology (HUVEC [1]) | number of cells (HUVEC [1]) | CAT activity (CAT) | SOD activity (SOD) | GSH-Px activity (GSH-Px) | NO level (HUVEC [3]) | expression of Nrf2 protein (Nrf2) | eNOS expression (eNOS) | eNOS phosphorylation (p-eNOS) (p-eNOS) | ET-1 expression (ET-1) | effect on eNOS and ET-1 levels (eNOS and ET-1) | HO-1 expression (HO-1) | NQO1 expression (NQO1) | protection against hyperglycemia-induced HepG2 damage (HepG2) | also measured
Angiotensin II [Ang II, reference compound] | polygonal or round with the blurred cell boundaries | significantly reduced compared with the Con group | significantly reduced | significantly reduced | significantly reduced | obvious inhibition | significantly inhibited | obvious inhibition | obvious inhibition | increased |  |  |  |  | increase of MDA content compared to the Con group (HUVEC [2]; Ang II 5 μM, compared to Con group): 200%
IPIPATKT |  |  |  |  |  |  |  |  |  |  | improvement effects |  |  |  | 
IVTNWDDMEK |  |  |  |  |  |  |  |  |  |  | improvement effects |  |  |  | 
KLHDEEVA [KA-8] | did not improve the number and morphology of cells as significantly as PG-8 | did not improve the number and morphology of cells as significantly as PG-8 | significantly reversed the decline | significantly reversed the decline | significantly reversed the decline | increased | reversed the inhibitory effect of Ang II | increased | increased | markedly blocked the Ang II-induced changes |  | increased | increased | revealed the protective effects | 
LSGYGP |  |  |  |  |  |  |  |  |  |  | improvement effects |  |  |  | protection against oxidative stress and endothelial injury (HUVECs): revealed protective effects
PSRILYG [PG-7] |  | significantly reversed | significantly rebounded to the levels in the Con group | significantly rebounded to the levels in the Con group | significantly rebounded to the levels in the Con group | increased | reversed the inhibitory effect of Ang II | increased | increased | markedly blocked the Ang II-induced changes |  | higher than that in the KA-8 group | increased | revealed the protective effects | level of intracellular MDA (HUVEC [2]; peptide 100 μM, 4 h, then Ang II 5 μM, assay kit): decreased to that of the Con group; NO level higher than in the Ang II group (HUVEC [3]; compared to Ang II group): more than 100%; Nrf2 content higher than in the Con group (Nrf2; compared to Con group): about 50%; eNOS level higher than in the Ang II group (eNOS; compared to Ang II group): more than 100%; p-eNOS level higher than in the Ang II group (p-eNOS; compared to Ang II group): more than 100%
